Test [1] in a line: Inhibition of photosynthetic phosphorylation from water to methyl viologen in spinach leaves chloroplast. It counts as functional, Spinacia oleracea. The following applies: read-out: I50. In short, it runs like this:
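ATP synthesis determined titrimetrically by pH change, with 0.05 mM MV as Hill acceptor in 100 mM sorbitol, 5 mM MgCl2, 10 mM KCl, 1 mM tricine pH 8.0. Compounds at 50–300 µM; DCMU at 0.01–10.0 µM as reference. I50 extrapolated from the percent-activity versus concentration plot.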

For test [2], the system named is Echinochloa crus-galli. The test is described as follows: Phytogrowth-inhibitory activity against Echinochloa crusgalli assessed as inhibition of seedling growth. It counts as functional, organism-based. In short, it runs like this: (§1)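 Petri-dish seed assay at 28 °C, run at 1, 10, 100 and 1000 µg/mL with 2,4-D as positive control. Data analysed by ANOVA (p<0.05). IC50 in molar units obtained by Probit analysis of percent radicle growth inhibition.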

Test [3] has as its system Amaranthus hypochondriacus. Briefly: Phytogrowth-inhibitory activity against Amaranthus hypochondriacus assessed as inhibition of seedling growth. It counts as functional, organism-based. The gist of the method: as §1
In test [4] the test system is Amaranthus hypochondriacus. The test is described as follows: Phytogrowth-inhibitory activity against Amaranthus hypochondriacus assessed as inhibition of seedling germination. It counts as functional, organism-based.
Test [5] concerns Echinochloa crus-galli. The test is described as follows: Phytogrowth-inhibitory activity against Echinochloa crusgalli assessed as inhibition of seedling germination. It counts as functional, organism-based.
In test [6] the test system is Spinacia oleracea. The test is described as follows: Effect on uncoupled photosystem 2 of spinach leaves chloroplast assessed as inhibition of electron transport from diphenylcarbazide to 2,6-dichlorophenol indophenol at 300 uM relative to control. In short, it runs like this:
(§2)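 Tris-treated (0.8 M, pH 8.0) spinach thylakoids in uncoupled medium with 200 µM DPC, 100 µM DCPIP, 1 µM DBMIB and 6 mM NH4Cl. DCPIP reduction followed spectrophotometrically. Activity expressed relative to control.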

For test [7], the system named is Spinacia oleracea. Briefly: Effect on uncoupled photosystem 2 of spinach chloroplast assessed as inhibition of electron transport rate of water to silicomolybdate at 250 uM relative to control. The gist of the method: (§3)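 Intact thylakoids from market spinach leaves, stored dark 1 h at 0 °C. Uncoupled medium: 100 mM sorbitol, 5 mM MgCl2, 10 mM KCl, 15 mM tricine pH 8.0, 0.5 mM KCN, 300 µM ferricyanide, 1 µM DBMIB, 100 µM DCPIP, 6 mM NH4Cl, plus 200 µM SiMo and 10 µM DCMU. O2 evolution by Clark electrode under filtered actinic light for 2 min. Activity expressed relative to control.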

For test [8], the system named is Spinacia oleracea. Briefly: Effect on uncoupled photosystem 2 of spinach leaves chloroplast assessed as inhibition of electron transport from diphenylcarbazide to 2,6-dichlorophenol indophenol at 150 uM relative to control. The gist of the method:
as §2

Test [9] has as its system Spinacia oleracea. Briefly: Effect on uncoupled photosystem 2 of spinach leaves chloroplast assessed as inhibition of electron transport from water to 2,6-dichlorophenol indophenol at 150 uM relative to control. In short, it runs like this: (§4)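 Uncoupled PSII as DCPIP-supported O2 evolution, monitored polarographically with a Clark electrode. Spinach thylakoids in 100 mM sorbitol, 5 mM MgCl2, 10 mM KCl, 15 mM tricine pH 8.0 and 0.5 mM KCN. Ferricyanide 300 µM replaces MV; 1 µM DBMIB, 100 µM DCPIP and 6 mM NH4Cl added. Illumination 2 min through 1% CuSO4 filter. Activity relative to control.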

The test system of test [10] is Spinacia oleracea. Briefly: Effect on uncoupled photosystem 2 of spinach chloroplast assessed as inhibition of electron transport rate of water to silicomolybdate at 50 uM relative to control. In short, it runs like this: as §3
For test [11], the system named is Spinacia oleracea. The test is described as follows: Effect on uncoupled photosystem 2 of spinach chloroplast assessed as inhibition of electron transport rate of water to silicomolybdate at 200 uM relative to control. The gist of the method:
as §3

The test system of test [12] is Spinacia oleracea. The test is described as follows: Effect on uncoupled photosystem 2 of spinach chloroplast assessed as inhibition of electron transport rate of water to silicomolybdate at 100 uM relative to control. In short, it runs like this: as §3
In test [13] the test system is Spinacia oleracea. Briefly: Effect on uncoupled photosystem 2 of spinach leaves chloroplast assessed as inhibition of electron transport from diphenylcarbazide to 2,6-dichlorophenol indophenol at 100 uM relative to control. The gist of the method: as §2
For test [14], the system named is Spinacia oleracea. The test is described as follows: Effect on uncoupled photosystem 2 of spinach leaves chloroplast assessed as inhibition of electron transport from diphenylcarbazide to 2,6-dichlorophenol indophenol at 250 uM relative to control. In short, it runs like this: as §2
Test [15] relates to Spinacia oleracea. Briefly: Effect on uncoupled photosystem 2 of spinach chloroplast assessed as inhibition of electron transport rate of water to silicomolybdate at 150 uM relative to control. In short, it runs like this: as §3
For test [16], the system named is Spinacia oleracea. The test is described as follows: Effect on uncoupled photosystem 2 of spinach leaves chloroplast assessed as inhibition of electron transport from water to 2,6-dichlorophenol indophenol at 300 uM relative to control. The gist of the method: as §4
For test [17], the system named is Spinacia oleracea. Briefly: Effect on uncoupled photosystem 2 of spinach leaves chloroplast assessed as inhibition of electron transport from water to 2,6-dichlorophenol indophenol at 50 uM relative to control. In short, it runs like this: as §4
Test [18] concerns Spinacia oleracea. The test is described as follows: Effect on uncoupled photosystem 2 of spinach chloroplast assessed as inhibition of electron transport rate of water to silicomolybdate at 300 uM relative to control. The gist of the method: as §3
Test [19] has as its system Spinacia oleracea. The test is described as follows: Effect on uncoupled photosystem 2 of spinach leaves chloroplast assessed as inhibition of electron transport from water to 2,6-dichlorophenol indophenol at 250 uM relative to control. In short, it runs like this:
as §4

For test [20], the system named is Spinacia oleracea. The test is described as follows: Inhibition of photophosphorylation in spinach leaves chloroplast assessed as inhibition of noncyclic electron transport from water to methyl viologen in uncoupled condition. In kind it is functional. In short, it runs like this: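 Water→0.05 mM MV O2 uptake measured with a Clark electrode in basal medium (15 mM tricine pH 8.0, 0.5 mM KCN) plus 6 mM NH4Cl as uncoupler, with 2 min actinic illumination. Compounds at 50–300 µM. I50 from the percent-activity versus concentration plot.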

Test [21] can be described thus: Inhibition of light-dependent proton uptake in spinach leaves chloroplast. In kind it is functional, Spinacia oleracea. The following applies: read-out: I50. The gist of the method:
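Light-driven proton uptake recorded as a pH rise from 8.0 to 8.1 with a combination microelectrode on an expanded-scale potentiometer. Medium: 100 mM sorbitol, 5 mM MgCl2, 10 mM KCl, 1 mM tricine pH 8.0, 0.05 mM MV. Compounds at 50–300 µM. I50 read from the plot of percent activity against concentration.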

The test system of test [22] is Spinacia oleracea. Briefly: Effect on uncoupled photosystem 2 of spinach leaves chloroplast assessed as inhibition of electron transport from diphenylcarbazide to 2,6-dichlorophenol indophenol at 50 uM relative to control. The gist of the method: as §2
In test [23] the test system is Spinacia oleracea. The test is described as follows: Effect on uncoupled photosystem 2 of spinach leaves chloroplast assessed as inhibition of electron transport from water to 2,6-dichlorophenol indophenol at 200 uM relative to control. The gist of the method: as §4
Test [24] concerns Spinacia oleracea. The test is described as follows: Effect on uncoupled photosystem 2 of spinach leaves chloroplast assessed as inhibition of electron transport from water to 2,6-dichlorophenol indophenol at 100 uM relative to control. The gist of the method: as §4
Test [25] concerns Spinacia oleracea. Briefly: Effect on uncoupled photosystem 2 of spinach leaves chloroplast assessed as inhibition of electron transport from diphenylcarbazide to 2,6-dichlorophenol indophenol at 200 uM relative to control. In short, it runs like this: as §2

Activity calls are given as the source filed them. The rule behind the calls is not given here. Some results are limits rather than exact numbers.

With `CN(C)C(=O)Nc1ccc(Cl)c(Cl)c1` [DCMU], the IC50 in test [1] is 0.14 µM.
For `COC(=O)c1c(C)cc(O)c(C=O)c1O` [METHYL HAEMATOMMATE], the IC50 with Echinochloa crus-galli [2] was determined as 29 µM.
For the compound `COC(=O)c1c(C)cc(O)cc1O` [METHYL ORSELLINATE], the IC50 was found to be 310 µM in the test on Echinochloa crus-galli [2], 290 µM in test [3], 360 µM in test [4] and 680 µM in the test on Echinochloa crus-galli [5].
Take `Cc1cc(O)cc(O)c1` [ORCINOL]: the IC50 is 1100 µM in the test on Echinochloa crus-galli [2], 1000 µM in test [3], 1700 µM in test [4] and more than 8100 µM in the test with Echinochloa crus-galli [5].
With `Cc1cc(O)cc(OC(=O)c2c(C)cc(O)cc2O)c1` [LECANORIN], the Activity with Spinacia oleracea [6] was 135; with Spinacia oleracea [8], 88.9; in the test with Spinacia oleracea [9] it was 15.7; in the test with Spinacia oleracea [10], 59.1; with Spinacia oleracea [12] it was 25; with Spinacia oleracea [13], 86.9. The Activity was found to be 112 with Spinacia oleracea [14]; 8.4 with Spinacia oleracea [15]; 64.3 in the test on Spinacia oleracea [17]; 93.6 with Spinacia oleracea [22]; 37.5 with Spinacia oleracea [24]; 96 in the test with Spinacia oleracea [25]. Also, the result in the test on Spinacia oleracea [7], with Spinacia oleracea [11], in the test with Spinacia oleracea [16], in the test on Spinacia oleracea [18], in the test on Spinacia oleracea [19] and in the test with Spinacia oleracea [20] was Active. In addition, the result in the test on Spinacia oleracea [23] was Active. In addition, the IC50 in test [1] worked out at 136 µM; with Echinochloa crus-galli [2], 180 µM; in test [3] it was 580 µM; in test [21], 140 µM; in [4] it was 760 µM; with Echinochloa crus-galli [5], 710 µM.
With `Cc1cc(OC(=O)c2c(C)cc(OC(=O)c3c(C)cc(O)cc3O)cc2O)cc(O)c1C(=O)O` [GYROPHORIC ACID], the Activity came to 17.9 with Spinacia oleracea [6]; 40.3 in the test on Spinacia oleracea [8]; 31.3 with Spinacia oleracea [9]; 93.4 in the test on Spinacia oleracea [10]; 41 in the test with Spinacia oleracea [11]; 79.9 in the test with Spinacia oleracea [12]. In addition, the Activity with Spinacia oleracea [13] was found to be 58.5; in the test on Spinacia oleracea [14], 29.9; in the test with Spinacia oleracea [15] it was 62.5; in the test on Spinacia oleracea [17], 72.1; in the test on Spinacia oleracea [19] it was 4.1; with Spinacia oleracea [22], 84.3. Further, the Activity in the test on Spinacia oleracea [23] amounted to 16.8; in the test with Spinacia oleracea [24] it was 49.7; in the test with Spinacia oleracea [25], 33.8. The outcome with Spinacia oleracea [7], in the test with Spinacia oleracea [16], in the test with Spinacia oleracea [18] and in the test with Spinacia oleracea [20] was Active. Moreover, the IC50 in test [1] worked out at 87.1 µM; in the test on Echinochloa crus-galli [2], 2000 µM; in [3], 2000 µM; in [21], 59.7 µM; in [4], 2000 µM; in the test with Echinochloa crus-galli [5] it was 2000 µM.
In the case of `COc1cc(C)c2c(=O)c3c(O)cc(OC)cc3oc2c1` [LICHEXANTHONE], the IC50 (with Echinochloa crus-galli [2]; in test [3]; in test [4]; in the test with Echinochloa crus-galli [5]) was more than 2000 µM each time.
For `COC(=O)c1c(C)cc(O)c(C)c1O` [ATRARIC ACID], the IC50 with Echinochloa crus-galli [2] was 610 µM; in [3], 320 µM; in test [4] it was 760 µM; with Echinochloa crus-galli [5], 1100 µM.
Turning to `O=C(O)COc1ccc(Cl)cc1Cl` [2,4-DICHLOROPHENOXYACETIC ACID], the IC50 in the test on Echinochloa crus-galli [2] was more than 230 µM; in test [4], 880 µM; in the test on Echinochloa crus-galli [5], more than 230 µM.
